≈ marks a conversion by molar mass, not a printed value. Calls of active or inactive are those of the source. The calls are words filed in the database; no cut-off is given here.
Columns and labels:
Phytophthora infestans [1] = assay: Antifungal activity against Phytophthora infestans assessed as inhibition of radial mycelial growth at 11.11 to 900 ug/ml incubated at 20 degC for 5 to 7 days by poison plate assay; type: functional
Outline: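 Poison-plate assay: material in MeOH added 1:100 to V8-agar at 50 °C, 2 mL per well of six-well plates, centre-inoculated with a 5 mm plug from the colony margin. Incubated at 20 °C until control growth reached the edge. Controls were 1% MeOH. Read as % inhibition of radial growth. Two runs, four replicates each. IC50 by probit.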

Rhizoctonia solani [2] = assay: In vivo antifungal activity against Rhizoctonia solani infected rice seedlings assessed as control of rice sheath blight disease development at 500 ug/ml treated 1 day before spore inoculation measured 3-7 days after inoculation; type: functional
Outline: (§1)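 Potted seedlings sprayed to runoff with material dissolved in MeOH and diluted in 0.025% Tween 20 (5% MeOH); controls got the Tween/MeOH solution alone. Inoculated with spores or mycelial suspension 1 day later. Infected leaf or sheath area rated 3–7 days after inoculation; % control = 100(A−B)/A. Randomized complete block design, three replicates, run in duplicate; Tukey HSD.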

Blumeria hordei [3] = assay: In vivo antifungal activity against Blumeria graminis f. sp. hordei infected barley seedlings assessed as control of barley powdery mildew disease development at 250 ug/ml treated 1 day before spore inoculation measured 3-7 days after inoculation; type: functional; outline: as §1
[4] = test system: Bursaphelenchus xylophilus; assay: Nematicidal activity against second juvenile stage (J2) of Bursaphelenchus xylophilus assessed as mortality after 2 days by microtiter plate assay method (Beneficial crop Pine); type: functional; settings: 48 h
Outline: (§2)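 Pine wood nematodes reared on B. cinerea mycelia on PDA for 7 days at 28 °C. J2s collected in 0.01% Triton X-100 water and tested in microtiter plates. Compounds in DMSO or MeOH, solvent ≤1%; solvent-only controls. Concentrations 0.004–1 μg/mL. Mortality Abbott-corrected; LC50 by probit. Two runs, three replicates each.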

Rhizoctonia solani [5] = assay: In vivo antifungal activity against Rhizoctonia solani infected rice seedlings assessed as control of rice sheath blight disease development at 250 ug/ml treated 1 day before spore inoculation measured 3-7 days after inoculation; type: functional; outline: as §1
Rhizoctonia solani [6] = assay: In vivo antifungal activity against Rhizoctonia solani infected rice seedlings assessed as control of rice sheath blight disease development at 125 ug/ml treated 1 day before spore inoculation measured 3-7 days after inoculation; type: functional; outline: as §1
Blumeria hordei [7] = assay: In vivo antifungal activity against Blumeria graminis f. sp. hordei infected barley seedlings assessed as control of barley powdery mildew disease development at 500 ug/ml treated 1 day before spore inoculation measured 3-7 days after inoculation; type: functional; outline: as §1
Phytophthora infestans [8] = assay: Antifungal activity against Phytophthora infestans assessed as inhibition of sporangium germination incubated at 20 degC for 24 hr by light microscopy; type: functional, organism-based
Outline: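 Sporangium germination: compounds serially diluted in MeOH (12500 to 391 μg/mL as stock series), sporangia incubated 24 h at 20 °C. About 100 sporangia per replicate scored for germination by light microscope. Experiment repeated, mean ± SD. IC50 by probit.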

Phytophthora infestans [9] = assay: In vivo antifungal activity against Phytophthora infestans zoospores infected tomato seedlings assessed as control of tomato late blight disease development treated 1 day before spore inoculation measured 3 days after inoculation; type: functional, organism-based; outline: as §1
Pyricularia oryzae [10] = assay: In vivo antifungal activity against Magnaporthe oryzae infected rice seedlings assessed as control of rice blast disease development at 250 ug/ml treated 1 day before spore inoculation measured 3-7 days after inoculation; type: functional; outline: as §1
Puccinia recondita [11] = assay: In vivo antifungal activity against Puccinia recondita infected wheat seedlings assessed as reduction in wheat leaf rust disease symptoms development at 500 ug/ml treated 1 day before spore inoculation measured 7 days after inoculation; type: functional; parameters: scale not given: the % may be the effect or the level left; outline: as §1
Colletotrichum coccodes [12] = assay: In vivo antifungal activity against Colletotrichum coccodes infected red pepper seedlings assessed as control of red pepper anthracnose development at 250 ug/ml treated 1 day before spore inoculation measured 3-7 days after inoculation; type: functional; outline: as §1
Puccinia recondita [13] = assay: In vivo antifungal activity against Puccinia recondita infected wheat seedlings assessed as reduction in wheat leaf rust disease symptoms development at 125 ug/ml treated 1 day before spore inoculation measured 7 days after inoculation; type: functional; parameters: scale not given: the % may be the effect or the level left; outline: as §1
Meloidogyne incognita [14] = assay: Nematicidal activity against second juvenile stage (J2) of Meloidogyne incognita (root-knot nematode) assessed as mortality incubated in the dark at 28 degC after 1 day by light microscopy (benficial crop Tomato); type: functional; settings: 24 h
Outline: (§3)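 M. incognita eggs taken from infected tomato roots with hypochlorite and J2s hatched in Baermann funnels at 28 °C. J2s from the first 3 days kept in 0.01% Tween 20 water and used within 24 h. About 100 J2s per well; stock added 1:100 in DMSO or MeOH (≤1%). Plates kept shaking in the dark at 28 °C, scored by microscope at 1, 2 and 3 days. Mortality Abbott-corrected. Two runs, three replicates each.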

Botrytis cinerea [15] = assay: In vivo antifungal activity against Botryotinia fuckeliana infected in tomato seedlings assessed as control of tomato gray mold disease development at 500 ug/ml treated 1 day before spore inoculation measured 3-7 days after inoculation; type: functional; outline: as §1
Blumeria hordei [16] = assay: In vivo antifungal activity against Blumeria graminis f. sp. hordei infected barley seedlings assessed as control of barley powdery mildew disease development at 125 ug/ml treated 1 day before spore inoculation measured 3-7 days after inoculation; type: functional; outline: as §1
Meloidogyne incognita [17] = assay: Nematicidal activity against second juvenile stage (J2) of Meloidogyne incognita (root-knot nematode) assessed as mortality incubated in the dark at 28 degC after 3 days by light microscopy (benficial crop Tomato); type: functional; settings: 72 h; outline: as §3
Puccinia recondita [18] = assay: In vivo antifungal activity against Puccinia recondita infected wheat seedlings assessed as reduction in wheat leaf rust disease symptoms development at 250 ug/ml treated 1 day before spore inoculation measured 7 days after inoculation; type: functional; parameters: scale not given: the % may be the effect or the level left; outline: as §1
Botrytis cinerea [19] = assay: In vivo antifungal activity against Botryotinia fuckeliana infected in tomato seedlings assessed as control of tomato gray mold disease development at 250 ug/ml treated 1 day before spore inoculation measured 3-7 days after inoculation; type: functional; outline: as §1
Colletotrichum coccodes [20] = assay: In vivo antifungal activity against Colletotrichum coccodes infected red pepper seedlings assessed as control of red pepper anthracnose development at 500 ug/ml treated 1 day before spore inoculation measured 3-7 days after inoculation; type: functional; outline: as §1
[21] = test system: Bursaphelenchus xylophilus; assay: Nematicidal activity against second juvenile stage (J2) of Bursaphelenchus xylophilus assessed as mortality at >0.33 ug/ml after 2 days by microtiter plate assay method (Beneficial crop Pine); type: functional; outline: as §2
Meloidogyne incognita [22] = assay: Nematicidal activity against second juvenile stage (J2) of Meloidogyne incognita (root-knot nematode) assessed as mortality at 11 ug/ml incubated in the dark at 28 degC within 2 hr by light microscopy (benficial crop Tomato); type: functional
Pyricularia oryzae [23] = assay: In vivo antifungal activity against Magnaporthe oryzae infected rice seedlings assessed as control of rice blast disease development at 500 ug/ml treated 1 day before spore inoculation measured 3-7 days after inoculation; type: functional; outline: as §1
Meloidogyne incognita [24] = assay: Nematicidal activity against second juvenile stage (J2) of Meloidogyne incognita (root-knot nematode) assessed as mortality incubated in the dark at 28 degC after 2 days by light microscopy (benficial crop Tomato); type: functional; settings: 48 h; outline: as §3
Phytophthora infestans [25] = assay: Antifungal activity against Phytophthora infestans assessed as inhibition of zoospore germination incubated in the dark at 20 degC for 24 hr by light microscopy; type: functional, organism-based
Outline: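 Zoospores released by chilling sporangia 1 h at 4 °C, then filtered to remove sporangia. Test solution in MeOH mixed 1:100 with the suspension (1% MeOH control), loaded onto hole-slide glasses and kept humid at 20 °C for 24 h in the dark. Germinated cells counted per hole by light microscope. Experiment repeated, mean ± SD.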

Pyricularia oryzae [26] = assay: In vivo antifungal activity against Magnaporthe oryzae infected rice seedlings assessed as control of rice blast disease development at 125 ug/ml treated 1 day before spore inoculation measured 3-7 days after inoculation; type: functional; outline: as §1
Botrytis cinerea [27] = assay: In vivo antifungal activity against Botryotinia fuckeliana infected in tomato seedlings assessed as control of tomato gray mold disease development at 125 ug/ml treated 1 day before spore inoculation measured 3-7 days after inoculation; type: functional; outline: as §1
Puccinia recondita [28] = assay: In vivo antifungal activity against Puccinia recondita infected wheat seedlings assessed as reduction in wheat leaf rust disease symptoms development at 50 to 300 ug/ml treated 1 day before spore inoculation measured 7 days after inoculation; type: functional, organism-based; outline: as §1
Colletotrichum coccodes [29] = assay: In vivo antifungal activity against Colletotrichum coccodes infected red pepper seedlings assessed as control of red pepper anthracnose development at 125 ug/ml treated 1 day before spore inoculation measured 3-7 days after inoculation; type: functional; outline: as §1
Phytophthora infestans [30] = assay: In vivo antifungal activity against Phytophthora infestans zoospores infected tomato seedlings assessed as control of tomato late blight disease development at 3.9 ug/ml treated 1 day before spore inoculation measured 3 days after inoculation; type: functional; outline: as §1
Caenorhabditis elegans = assay: Nematicidal activity against Caenorhabditis elegans assessed as mortality; type: functional

Structure (SMILES) | growth inhibition (GI) (Phytophthora infestans [1]) [%] | Activity (Rhizoctonia solani [2]) [%] | Activity (Blumeria hordei [3]) [%] | LC50 [4] [µg/mL] | Activity (Rhizoctonia solani [5]) [%] | Activity (Rhizoctonia solani [6]) [%] | Activity (Blumeria hordei [7]) [%] | IC50 (Phytophthora infestans [8]) [µg/mL] | inhibition (Phytophthora infestans [8]) | Activity (Phytophthora infestans [9]) | Activity (Pyricularia oryzae [10]) [%] | Activity (Colletotrichum coccodes [12]) [%] | LC50 (Meloidogyne incognita [14]) [µg/mL] | Activity (Botrytis cinerea [15]) [%] | Activity (Blumeria hordei [16]) [%] | LC50 (Meloidogyne incognita [17]) [µg/mL] | Activity (Botrytis cinerea [19]) [%] | Activity (Colletotrichum coccodes [20]) [%] | mortality [21] [%] | Activity (Pyricularia oryzae [23]) [%] | further results
CCCCCCCCCC[C@H](O)[C@H]1CC[C@H]([C@H]2CC[C@H]([C@H](O)CCCCCCCCCC[C@@H](O)CC3=C[C@H](C)OC3=O)O2)O1 (relative stereo) [REL-SQUAMOCIN-G] | 31 | 0 | 25 | 0.008 | 0 | 11.8 | 0 | 1.43 (≈ 2.3 µM) | Dose-dependent effect | Dose-dependent effect | 18.8 | 0 | 0.864 (≈ 1.39 µM) | 0 | 0 | 0.287 (≈ 0.461 µM) | 20 | 0 | 100 | 18.8 | Activity (Puccinia recondita [11]): 0%; Activity (Puccinia recondita [13]): 0%; Activity (Puccinia recondita [18]): 0%; mortality at 11 µg/mL (Meloidogyne incognita [22]): 100%; LC50 (Meloidogyne incognita [24]): 0.339 µg/mL (≈ 0.544 µM); IC50 (Phytophthora infestans [25]): 1.92 µg/mL (≈ 3.08 µM); inhibition (Phytophthora infestans [25]): Dose-dependent effect; Activity (Pyricularia oryzae [26]): 12.5%; Activity (Botrytis cinerea [27]): 20%
CCCCCC[C@H](O)CCC[C@H](O)[C@H]1CC[C@H]([C@H](O)CC[C@H](O)[C@@H]2CC[C@@H](CCCCCCCCCC3=C[C@H](C)OC3=O)O2)O1 (relative stereo) [SQUAMOSTATIN A] | 31 | 11.8 | 0 | 0.048 | 11.8 | 0 | 0 | 2.09 (≈ 3.27 µM) | Dose-dependent effect | Dose-dependent effect | 31.3 | 40 | – | 10 | 0 | – | 10 | 0 | 100 | 37.5 | Activity (Puccinia recondita [28]): Active; Activity (Colletotrichum coccodes [29]): 20%; Activity (Phytophthora infestans [30]): >70%; IC50 (Phytophthora infestans [25]): 1.89 µg/mL (≈ 2.96 µM); inhibition (Phytophthora infestans [25]): Dose-dependent effect; Activity (Pyricularia oryzae [26]): 50%; Activity (Botrytis cinerea [27]): 10%
CCCCCCCCCC[C@@H](O)[C@H]1CC[C@H]([C@H]2CC[C@H]([C@H](O)CCCCCCCCCC[C@@H](O)CC3=C[C@H](C)OC3=O)O2)O1 [REL-SQUAMOCIN-H] | – | – | – | 0.012 | – | – | – | – | – | – | – | – | > 100 | – | – | 24.3 (≈ 39 µM) | – | – | 100 | – | LD100 (Caenorhabditis elegans): 0.1 ppm; LC50 (Meloidogyne incognita [24]): 71.2 µg/mL (≈ 114 µM)
